Results from article PMC3220786 (ACS Chemical Biology, 2011).
Where a SMILES comes first, the peptide text is derived from it. [ ]: non-standard residue; d: D form. The star is where a group is joined. NHCH2CH2OH = OCCN*; For = O=C*

Assays:
[1] = tested on: P. falciparum ATQ-R lines (cytochrome b mutants); experiment: SYBR Green proliferation assay, atovaquone-resistant; type: cell-based, Plasmodium falciparum; settings: for shift of IC50 across ATQ-R lines (control compounds) / loss of potency, residue 133 mutants (M133I, M133V): ATQ-R lines vs parental 3D7; for loss of potency, F267V mutant / loss of potency, residue 144 mutant / loss of potency, triple mutant (M133I/V140T/L181V): ATQ-R line vs parental 3D7
[2] = tested on: P. falciparum ScDHOD-D10attB; experiment: SYBR Green proliferation assay, transgenic ScDHOD-D10attB line; type: cell-based, Plasmodium falciparum; settings: for shift in IC50, ScDHOD-D10attB vs parental line: transgenic parasites expressing yeast dihydroorotate dehydrogenase; for IC50: Plasmodium falciparum, read-out: IC50 values, ScDHOD-D10attB
Outline: (§1)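 Blood-stage P. falciparum D10attB parental line and ScDHOD-D10attB transgenic line (single integrated copy of yeast DHOD gene) were tested in the SYBR Green proliferation assay. IC50 values are means ± SD of three independent experiments, each in duplicate. The shift compares the transgenic IC50 with the parental IC50.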

[3] = tested on: Murine pro-B cell line Ba/F3; experiment: Cytotoxicity, Ba/F3 cells; type: cell-based; settings: read-out: mammalian cell line CC50; Ba/F3; CellTiter Glo reagent
P. falciparum 3D7 strain = experiment: SYBR Green parasite proliferation assay, 3D7; type: cell-based, Plasmodium falciparum; settings: CC50 Ba/F3 / IC50 P. falciparum 3D7
[4] = Cytotoxicity, Ba/F3 cells; type: cell-based, murine; settings: mouse
[5] = tested on: P. yoelii (17XNL strain) sporozoites; experiment: Prophylaxis activity test in sporozoite-infected mice; type: in vivo, ICR female mouse
Outline: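 ICR female mice (7 weeks, 26–36 g) received 50,000 P. yoelii 17XNL sporozoites via the tail vein. Immediately afterwards they were given a single oral gavage dose of test compound at 50 mg kg–1 in corn oil (5 mice). Parasitemia was checked daily by Giemsa-stained tail-snip blood microscopy. Prepatent period = first day parasitemia was seen. Mice were euthanized above 20% parasitemia.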

[6] = chickens, iv; cited from earlier work
[7] = tested on: P. yoelii sporozoites in HepG2-A16-CD81EGFP cells; type: cell-based, Plasmodium yoelii; settings: for IC50: Plasmodium yoelii, in Homo sapiens, read-out: IC50, liver stage
[8] = molecular target: T1, P. yoelii cytochrome c reductase (Plasmodium yoelii, UniProt Q7PDA7); experiment: Ubiquinol-cytochrome c oxidoreductase; type: biochemical
T1 sequence (Q7PDA7 1-376): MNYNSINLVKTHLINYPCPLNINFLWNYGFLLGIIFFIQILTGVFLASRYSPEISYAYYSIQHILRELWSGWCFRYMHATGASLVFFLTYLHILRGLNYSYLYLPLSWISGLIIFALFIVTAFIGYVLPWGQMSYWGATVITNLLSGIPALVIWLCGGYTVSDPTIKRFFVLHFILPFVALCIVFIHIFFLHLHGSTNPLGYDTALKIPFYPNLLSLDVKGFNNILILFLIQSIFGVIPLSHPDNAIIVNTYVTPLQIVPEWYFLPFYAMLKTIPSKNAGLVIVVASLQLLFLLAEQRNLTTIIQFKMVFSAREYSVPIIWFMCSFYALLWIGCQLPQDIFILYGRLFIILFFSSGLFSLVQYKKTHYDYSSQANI
T1 sequence (V7P9V8 31-357 partner): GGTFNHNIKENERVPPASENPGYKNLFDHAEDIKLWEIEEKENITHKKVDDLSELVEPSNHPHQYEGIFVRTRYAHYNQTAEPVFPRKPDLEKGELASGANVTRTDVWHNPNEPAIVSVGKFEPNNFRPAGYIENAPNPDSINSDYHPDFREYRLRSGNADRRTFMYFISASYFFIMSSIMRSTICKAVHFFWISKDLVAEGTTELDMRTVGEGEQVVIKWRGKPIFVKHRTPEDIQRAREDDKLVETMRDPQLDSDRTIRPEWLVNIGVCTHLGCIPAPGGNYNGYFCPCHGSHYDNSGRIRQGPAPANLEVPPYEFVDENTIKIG
T1 sequence (Q7RJI2 1-394 partner): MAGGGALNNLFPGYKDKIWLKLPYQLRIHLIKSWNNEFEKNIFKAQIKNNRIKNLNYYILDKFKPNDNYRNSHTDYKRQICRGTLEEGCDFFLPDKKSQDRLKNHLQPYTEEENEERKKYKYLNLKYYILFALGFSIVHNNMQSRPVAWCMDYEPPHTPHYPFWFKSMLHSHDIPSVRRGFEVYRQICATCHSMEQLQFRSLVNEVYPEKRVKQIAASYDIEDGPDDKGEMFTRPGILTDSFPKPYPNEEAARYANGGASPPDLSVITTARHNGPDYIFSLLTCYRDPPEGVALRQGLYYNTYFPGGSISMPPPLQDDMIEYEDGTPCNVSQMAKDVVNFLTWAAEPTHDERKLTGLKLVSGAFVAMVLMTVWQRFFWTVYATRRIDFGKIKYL

P. falciparum D10attB = experiment: SYBR Green proliferation assay, parental D10attB line; type: cell-based; settings: Plasmodium falciparum, read-out: IC50 values, D10attB
Outline: as §1

P. falciparum DEC-R line = experiment: SYBR Green proliferation assay, decoquinate-resistant; type: cell-based, Plasmodium falciparum; settings: loss of potency against decoquinate-resistant clone

## COc1ccc(C[C@H]2NC[C@H](O)[C@H]2OC(C)=O)cc1 [Anisomycin]
[1]
  shift of IC50 across ATQ-R lines (control compounds): nearly invariable
[2]
  shift in IC50, ScDHOD-D10attB vs parental line: no shift

## COC[C@H]1C(=O)NCC(=O)N2NCCC[C@H]2C(=O)N(O)[C@H](C)C(=O)O[C@@H](C(C)C)[C@H](NC(=O)[C@](C)(O)[C@]2(O)CC[C@@H](CC(C)C)[C@H](C)O2)C(=O)N2NCCC[C@@H]2C(=O)N1O [Aurantimycin A]
[3]
  CC50: 45 nM
P. falciparum 3D7 strain
  therapeutic index CC50/IC50: 0.5

## COc1ccc2cc3[n+](cc2c1OC)CCc1cc2c(cc1-3)OCO2 [Berberine]
[4]; Ba/F3 cells
  CC50 at 3 days: 320 nM
P. falciparum 3D7 strain
  therapeutic index CC50/IC50: 0.6

## C[C@@H]1C[C@H](C)C[C@H](C)[C@@H](O)CC(=O)O[C@H]([C@@H]2CCC[C@H]2C(=O)O)C/C=C/C=C(/C#N)[C@H](O)[C@@H](C)C1 [Borrelidin]
[4]; Ba/F3 cells
  CC50 at 3 days: 959 nM
P. falciparum 3D7 strain
  therapeutic index CC50/IC50: 11.6

## CCOC(=O)c1cnc2cc(OCC3CC3)c(OCC3CC3)cc2c1O [Ciproquinate]
[4]; Ba/F3 cells
  CC50 at 3 days: > 1250 nM
P. falciparum 3D7 strain
  therapeutic index CC50/IC50: >156

## CCCCCCC[N+](CC)(CC)CCCCc1ccc(Cl)cc1 [Clofilium]
[4]; Ba/F3 cells
  CC50 at 3 days: > 1250 nM
P. falciparum 3D7 strain
  therapeutic index CC50/IC50: >2.4

## CCCCCCCCCCOc1cc2c(O)c(C(=O)OCC)cnc2cc1OCC [Decoquinate]
[5]; single oral dose with 50,000 sporozoites i.v.
  prepatent period (day at which parasitemia was first observed): 8 days
[1]
  loss of potency, F267V mutant: 2 fold
  loss of potency, residue 144 mutant: no effect
  loss of potency, triple mutant (M133I/V140T/L181V): 5 fold
  loss of potency, residue 133 mutants (M133I, M133V): did not alter
[6]
  t1/2: 9 to 22 h
[7]
  fold increase in liver stage activity over atovaquone: 10 fold
  IC50: 0.177 nM
[4]; Ba/F3 cells
  CC50 at 3 days: > 12500 nM
[8]
  IC50: 97 nM
[2]
  IC50: > 1000 nM
P. falciparum D10attB
  IC50: 5.3 ± 1.24 nM
P. falciparum DEC-R line
  fold change in IC50, DEC-R clone vs parental 3D7: 90 fold
P. falciparum 3D7 strain
  therapeutic index CC50/IC50: >2,500
P. falciparum 3D7 strain; listed as decoquinate
  therapeutic index CC50/IC50: > 2,500

## CCC(Cc1cnc2nc(N)nc(N)c2n1)c1ccc(C(=O)N[C@@H](CCC(=O)O)C(=O)O)cc1 (some centres unmarked) [Edatrexate]
[4]; Ba/F3 cells
  CC50 at 3 days: 5 nM
P. falciparum 3D7 strain
  therapeutic index CC50/IC50: 0.1

## CN(C)c1ccc(C(=C2C=CC(=[N+](C)C)C=C2)c2ccc(N(C)C)cc2)cc1 [Gentian violet]
[4]; Ba/F3 cells
  CC50 at 3 days: > 1250 nM
P. falciparum 3D7 strain
  therapeutic index CC50/IC50: >4

## CC(C)C[C@@H](NC(=O)[C@H](C)NC(=O)CNC(=O)[C@@H](NC=O)C(C)C)C(=O)N[C@@H](C)C(=O)N[C@@H](C(=O)N[C@H](C(=O)N[C@@H](C(=O)N[C@@H](Cc1c[nH]c2ccccc12)C(=O)N[C@H](CC(C)C)C(=O)N[C@@H](Cc1c[nH]c2ccccc12)C(=O)N[C@H](CC(C)C)C(=O)N[C@@H](Cc1c[nH]c2ccccc12)C(=O)N[C@H](CC(C)C)C(=O)N[C@@H](Cc1c[nH]c2ccccc12)C(=O)NCCO)C(C)C)C(C)C)C(C)C [Gramicidin A] (For-VGA[dL]A[dV]V[dV]W[dL]W[dL]W[dL]W-NHCH2CH2OH)
[4]; Ba/F3 cells (murine pro-B cell line)
  CC50 at 3 days: 110 nM

## O[Si](CCCN1CCCCC1)(c1ccccc1)C1CCCCC1 (centres unmarked) [HHSiD, Hexahydro-sila-difenidol]
[3]
  CC50: > 1250 nM
P. falciparum 3D7 strain
  therapeutic index CC50/IC50: >16.4

## Cl.Cl.O=C(Nc1ccc(C2=NCCCN2)cc1)c1ccc(C(=O)Nc2ccc(C3=NCCCN3)cc2)cc1 [NSC 57153]
[3]
  CC50: 550 nM
P. falciparum 3D7 strain
  therapeutic index CC50/IC50: 1.1

## CCCOC(=O)C[N+](C)(C)CCOCCCCCCCCCCOCC[N+](C)(C)CC(=O)OCCC [Prodeconium]
[3]
  CC50: > 6250 nM
P. falciparum 3D7 strain
  therapeutic index CC50/IC50: >156

## COc1ccc(C[C@H](N)C(=O)N[C@H]2[C@@H](O)[C@H](n3cnc4c(N(C)C)ncnc43)O[C@@H]2CO)cc1 [Puromycin]
[4]; Ba/F3 cells
  CC50 at 3 days: > 1250 nM
P. falciparum 3D7 strain
  therapeutic index CC50/IC50: >14.2

## CO\C=C(C(=O)OC)/C(C)=C\C=C\c1ccc(Cl)c(OC)c1 [Strobilurin B]
[3]
  CC50: 3100 nM
P. falciparum 3D7 strain
  therapeutic index CC50/IC50: 13.5

## CCCCCCCCNC(C)C(O)c1ccc(SC(C)C)cc1 (centres unmarked) [Suloctidil]
[4]; Ba/F3 cells
  CC50 at 3 days: 970 nM
P. falciparum 3D7 strain
  therapeutic index CC50/IC50: 0.6

## N=C(N)NCCCCCCCCCCNC(=N)N [Synthalin]
[4]; Ba/F3 cells
  CC50 at 3 days: > 5400 nM
P. falciparum 3D7 strain
  therapeutic index CC50/IC50: >200

## CCN(CC)CCOc1ccc2c(c1)C(=O)c1cc(OCCN(CC)CC)ccc1-2 [Tilorone]
[4]; Ba/F3 cells
  CC50 at 3 days: > 12500 nM
P. falciparum 3D7 strain
  therapeutic index CC50/IC50: >12.5

## CC(C)[C@@H]1NC(=O)[C@H](C)OC(=O)[C@@H](C(C)C)NC(=O)[C@@H](C(C)C)OC(=O)[C@H](C(C)C)NC(=O)[C@H](C)OC(=O)[C@@H](C(C)C)NC(=O)[C@@H](C(C)C)OC(=O)[C@H](C(C)C)NC(=O)[C@H](C)OC(=O)[C@@H](C(C)C)NC(=O)[C@@H](C(C)C)OC1=O [Valinomycin]
[4]; Ba/F3 cells
  CC50 at 3 days: 91 nM
P. falciparum 3D7 strain
  therapeutic index CC50/IC50: 12.8

## CC1=C[C@H]2O[C@@H]3C[C@H]4OC(=O)/C=C\C=C\C(=O)OCC/C(C)=C/C(=O)OC[C@@]2(CC1)[C@]4(C)[C@]31CO1 [Verrucarin J]
P. falciparum 3D7 strain
  therapeutic index CC50/IC50: 12.1

## O=C1C(O)=C([C@H]2CC[C@H](c3ccc(Cl)cc3)CC2)C(=O)c2ccccc21 [atovaquone]
[5]; single oral dose (decoquinate 50 mg kg-1, atovaquone 2.5 mg kg-1)
  protection / survival of mice: completely protected
[1]
  loss of potency, F267V mutant: 20 fold
  loss of potency, residue 144 mutant: ~200 fold
  loss of potency, triple mutant (M133I/V140T/L181V): 2000 fold
  loss of potency, residue 133 mutants (M133I, M133V): ~16 fold
[7]
  IC50: 1.7 nM
[8]
  IC50: 7.6 nM
[2]
  IC50: > 1000 nM
  shift in IC50, ScDHOD-D10attB vs parental line: > 1900 fold
P. falciparum D10attB
  IC50: 0.512 ± 0.164 nM
P. falciparum DEC-R line
  fold change in IC50, DEC-R clone vs parental 3D7: 4 fold

## OC(c1cc(C(F)(F)F)nc2c(C(F)(F)F)cccc12)C1CCCCN1 (centres unmarked) [mefloquine]
[1]
  shift of IC50 across ATQ-R lines (control compounds): 2 fold
[2]
  IC50: 4.02 ± 1.4 nM
  shift in IC50, ScDHOD-D10attB vs parental line: slight increase in mefloquine sensitivity
P. falciparum D10attB
  IC50: 7.88 ± 1.64 nM

## Muconomycin B
[3]
  CC50: 30 nM
P. falciparum 3D7 strain
  therapeutic index CC50/IC50: 12.5
